Converted amounts (≈) assume the structure as drawn.
Assays:
[1] = tested on: Streptococcus pneumoniae; assay: Minimum inhibitory concentration Streptococcus pneumoniae UC9912; format: functional
Outline: (§1)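 MIC in µg/mL. S. aureus UC 9213 is methicillin-susceptible, and S. aureus UC 6685 and S. epidermidis UC 12084 are methicillin-resistant. E. faecalis UC 9217 and S. pneumoniae UC 9912 were also tested.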

[2] = tested on: Staphylococcus epidermidis; assay: Minimum inhibitory concentration against Staphylococcus epidermis UC12084; format: functional; outline: as §1
[3] = tested on: Mus musculus; assay: compound was tested against Staphylococcus aureus UC9213 the eperezolid administered (PO) in mouse positive control expressed as ED50 values.
[4] = tested on: Mus musculus; assay: Compound was tested against Staphylococcus aureus UC9213 after po administration in mouse; format: functional
Outline: (§2)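 Lethal systemic S. aureus infection in mice, with oral dosing. The ED50 is the dose in mg/kg body weight per dose that reduces mortality by 50%. The 95% confidence limits are −50% and +100% of the nominal value.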

[5] = tested on: Staphylococcus aureus; assay: Minimum inhibitory concentration against Staphylococcus aureus UC6685; format: functional; outline: as §1
[6] = tested on: Staphylococcus aureus; assay: Minimum inhibitory concentration against Staphylococcus aureus UC9213; format: functional; outline: as §1
[7] = tested on: Enterococcus faecalis; assay: Minimum inhibitory concentration against Enterococcus faecalis UC9217; format: functional; outline: as §1
[8] = tested on: Staphylococcus aureus; assay: compound was tested against Staphylococcus aureus UC9213 the eperezolid administered positive control expressed as ED50 values.; format: functional
Outline: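 Eperezolid was given orally in the same lethal systemic mouse S. aureus trial as the test agents. The ED50 is the mg/kg/dose that reduces mortality by 50%.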

[9] = tested on: Staphylococcus aureus; assay: compound was tested against Staphylococcus aureus UC9213 after po administration.; format: functional; outline: as §2
[10] = tested on: Caco-2; assay: permeability assessment across a monolayer of caco-2 cells in absence of GSH in aqueous base.; format: functional, Homo sapiens
[11] = tested on: Caco-2; assay: permeability assessment across a monolayer of caco-2 cells in presence of GSH in aqueous base.; format: functional, Homo sapiens
[12] = tested on: Caco-2; assay: permeability assessment across […]; format: functional, Homo sapiens

Structure (SMILES)	MIC [1] [µg/mL]	MIC [2] [µg/mL]	ED50 [3] [mg/kg]	ED50 [4] [mg/kg]	MIC [5] [µg/mL]	MIC [6] [µg/mL]	MIC [7] [µg/mL]	ED50 [8] [mg/kg]	ED50 [9] [mg/kg]	[A] [10] [µM]	[A] [11] [µM]	[EA] [12] [µM]
CC(=O)NC[C@H]1CN(c2ccc(N3CCN(c4ccc(C#N)cn4)CC3)c(F)c2)C(=O)O1	0.5 (≈ 1.14 µM)	0.5 (≈ 1.14 µM)	5.8	6.8	2 (≈ 4.56 µM)	2 (≈ 4.56 µM)	1 (≈ 2.28 µM)					
CC(=O)NC[C@H]1CN(c2ccc(N3CCN(c4cccc(C)n4)CC3)c(F)c2)C(=O)O1	0.5 (≈ 1.17 µM)	2 (≈ 4.68 µM)			2 (≈ 4.68 µM)	4 (≈ 9.36 µM)	2 (≈ 4.68 µM)					
COc1nc(OC)nc(N2CCN(c3ccc(N4C[C@H](CNC(C)=O)OC4=O)cc3F)CC2)n1	0.5 (≈ 1.05 µM)	1 (≈ 2.1 µM)			2 (≈ 4.21 µM)	4 (≈ 8.41 µM)	1 (≈ 2.1 µM)					
CC(=O)NC[C@H]1CN(c2ccc(N3CCN(c4nc(F)c(F)cc4F)CC3)c(F)c2)C(=O)O1	0.5 (≈ 1.07 µM)	1 (≈ 2.14 µM)			2 (≈ 4.28 µM)	2 (≈ 4.28 µM)	2 (≈ 4.28 µM)					
CC(=O)NC[C@H]1CN(c2ccc(N3CCN(c4cncc(Cl)n4)CC3)c(F)c2)C(=O)O1	0.5 (≈ 1.11 µM)	0.5 (≈ 1.11 µM)			1 (≈ 2.23 µM)	2 (≈ 4.46 µM)	1 (≈ 2.23 µM)	3.2	> 20			
CC(=O)NC[C@H]1CN(c2ccc(N3CCN(c4ccc(C)nn4)CC3)c(F)c2)C(=O)O1	0.5 (≈ 1.17 µM)	1 (≈ 2.33 µM)	8.7	6.3	2 (≈ 4.67 µM)	4 (≈ 9.34 µM)	2 (≈ 4.67 µM)					
CC(=O)NC[C@H]1CN(c2ccc(N3CCN(c4cnccn4)CC3)c(F)c2)C(=O)O1	0.5 (≈ 1.21 µM)	0.5 (≈ 1.21 µM)	3.2	12.5	1 (≈ 2.41 µM)	2 (≈ 4.83 µM)	2 (≈ 4.83 µM)					
CC(=O)NC[C@H]1CN(c2ccc(N3CCN(c4nc(N)nc(N)n4)CC3)c(F)c2)C(=O)O1	0.5 (≈ 1.12 µM)	1 (≈ 2.24 µM)	4.4	> 20	4 (≈ 8.98 µM)	4 (≈ 8.98 µM)	2 (≈ 4.49 µM)					
CC(=O)NC[C@H]1CN(c2ccc(N3CCN(c4c(F)c(F)nc(F)c4F)CC3)c(F)c2)C(=O)O1	2 (≈ 4.12 µM)	> 16			> 16	> 16	> 16					
CC(=O)NC[C@H]1CN(c2ccc(N3CCN(c4nc(C)cc(C)c4C#N)CC3)c(F)c2)C(=O)O1	1 (≈ 2.14 µM)	2 (≈ 4.29 µM)			4 (≈ 8.57 µM)	4 (≈ 8.57 µM)	4 (≈ 8.57 µM)					
CC(=O)NC[C@H]1CN(c2ccc(N3CCN(c4nnc(Cl)c(C)c4C)CC3)c(F)c2)C(=O)O1	2 (≈ 4.19 µM)	4 (≈ 8.39 µM)			> 16	> 16	> 16					
CC(=O)NC[C@H]1CN(c2ccc(N3CCN(c4cc(N)nc(N)n4)CC3)c(F)c2)C(=O)O1	< 0.5	1 (≈ 2.25 µM)			4 (≈ 9 µM)	8 (≈ 18 µM)	2 (≈ 4.5 µM)					
CC(=O)NC[C@H]1CN(c2ccc(N3CCN(c4nccc(C(F)(F)F)n4)CC3)c(F)c2)C(=O)O1	2 (≈ 4.15 µM)	16 (≈ 33.2 µM)			> 16	> 16	> 16					
CC(=O)NC[C@H]1CN(c2ccc(N3CCN(c4cc(C)c(Cl)nn4)CC3)c(F)c2)C(=O)O1	1 (≈ 2.16 µM)	2 (≈ 4.32 µM)			4 (≈ 8.64 µM)	8 (≈ 17.3 µM)	4 (≈ 8.64 µM)	8.7	> 20			
CCCOc1nc(Cl)nc(N2CCN(c3ccc(N4C[C@H](CNC(C)=O)OC4=O)cc3F)CC2)n1	2 (≈ 3.94 µM)	8 (≈ 15.7 µM)			8 (≈ 15.7 µM)	16 (≈ 31.5 µM)	8 (≈ 15.7 µM)					
CC(=O)NC[C@H]1CN(c2ccc(N3CCN(c4ccccn4)CC3)c(F)c2)C(=O)O1	0.5 (≈ 1.21 µM)	1 (≈ 2.42 µM)	6	11.2	2 (≈ 4.84 µM)	4 (≈ 9.67 µM)	2 (≈ 4.84 µM)			37	37	
CC(=O)NC[C@H]1CN(c2ccc(N3CCN(c4cc(C#N)ccn4)CC3)c(F)c2)C(=O)O1	0.5 (≈ 1.14 µM)	1 (≈ 2.28 µM)			1 (≈ 2.28 µM)	1 (≈ 2.28 µM)	1 (≈ 2.28 µM)					
CC(=O)NC[C@H]1CN(c2ccc(N3CCN(c4ccncn4)CC3)c(F)c2)C(=O)O1	0.5 (≈ 1.21 µM)	1 (≈ 2.41 µM)	1.8	4.4	2 (≈ 4.83 µM)	2 (≈ 4.83 µM)	1 (≈ 2.41 µM)			40	40	50
CC(=O)NC[C@H]1CN(c2ccc(N3CCN(c4ncccc4C#N)CC3)c(F)c2)C(=O)O1	0.5 (≈ 1.14 µM)	0.5 (≈ 1.14 µM)	3.2	> 20	2 (≈ 4.56 µM)	2 (≈ 4.56 µM)	1 (≈ 2.28 µM)					
CC(=O)NC[C@H]1CN(c2ccc(N3CCN(c4ccnc(C)c4)CC3)c(F)c2)C(=O)O1	0.25 (≈ 0.585 µM)	0.5 (≈ 1.17 µM)			2 (≈ 4.68 µM)	4 (≈ 9.36 µM)	2 (≈ 4.68 µM)					
CC(=O)NC[C@H]1CN(c2ccc(N3CCN(c4c(Cl)c(Cl)nc(Cl)c4Cl)CC3)c(F)c2)C(=O)O1	> 16	> 16			> 16	> 16	> 16					
CC(=O)NC[C@H]1CN(c2ccc(N3CCN(c4cc(NC(C)=O)c(Cl)nn4)CC3)c(F)c2)C(=O)O1	4 (≈ 7.91 µM)	16 (≈ 31.6 µM)			> 16	> 16	> 16					
CC(=O)NC[C@H]1CN(c2ccc(N3CCN(c4ncccn4)CC3)c(F)c2)C(=O)O1	0.5 (≈ 1.21 µM)	0.5 (≈ 1.21 µM)	6.2	6	2 (≈ 4.83 µM)	2 (≈ 4.83 µM)	2 (≈ 4.83 µM)					
CC(=O)NC[C@H]1CN(c2ccc(N3CCN(c4ccncc4)CC3)c(F)c2)C(=O)O1	< 0.125	0.5 (≈ 1.21 µM)			2 (≈ 4.84 µM)	4 (≈ 9.67 µM)	2 (≈ 4.84 µM)					
CC(=O)NC[C@H]1CN(c2ccc(N3CCN(c4ccc5nc(C)c(C(C)=O)n5n4)CC3)c(F)c2)C(=O)O1	0.5 (≈ 0.981 µM)	1 (≈ 1.96 µM)			4 (≈ 7.85 µM)	4 (≈ 7.85 µM)	4 (≈ 7.85 µM)					
CC(=O)NC[C@H]1CN(c2ccc(N3CCN(c4ccnc5ccccc45)CC3)c(F)c2)C(=O)O1	0.25 (≈ 0.539 µM)	0.5 (≈ 1.08 µM)			2 (≈ 4.31 µM)	2 (≈ 4.31 µM)	2 (≈ 4.31 µM)					
CC(=O)NC[C@H]1CN(c2ccc(N3CCN(c4cccnn4)CC3)c(F)c2)C(=O)O1	0.5 (≈ 1.21 µM)	0.5 (≈ 1.21 µM)	8.7	8.8	2 (≈ 4.83 µM)	4 (≈ 9.65 µM)	2 (≈ 4.83 µM)				36	
CC(=O)NC[C@H]1CN(c2ccc(N3CCN(c4cccc(F)n4)CC3)c(F)c2)C(=O)O1	0.5 (≈ 1.16 µM)	1 (≈ 2.32 µM)			2 (≈ 4.64 µM)	2 (≈ 4.64 µM)	2 (≈ 4.64 µM)					

Reference: ChEMBL document CHEMBL1131631, “Piperazinyl oxazolidinone antibacterial agents containing a pyridine, diazene, or triazene heteroaromatic ring” (1998)
